Compounds with a hit are over-represented: about 2.3% of the library has one in this group of screens.
ASAP1 inh: blocks human ASAP1-stimulated Arf1 GTP hydrolysis. GDP FP detection. inhibition, % at 16.5 µM. 360,000 compounds, 0.19% hits. AID 624377; in the data active means inhibition above about 25%;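 further: 0% = vehicle with enzyme and substrate and 100% = no enzyme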
ARFGAP1 inhibitor: rat ARFGAP1 inhibition. inhibition, % at 16.5 µM. Arfgap1-stimulated ARF1 GTP hydrolysis, GDP FP detection. 360,000 compounds, 0.26% hits. Q62848. AID 651572;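 active means inhibition above a per-plate limit, mean inhibition of low control wells plus 3 SD, cut at about 25% in these data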;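 further: 0% = DMSO wells with enzyme and 100% = wells lacking Arfgap1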
Target sequence (Q62848 1-136 limits assumed): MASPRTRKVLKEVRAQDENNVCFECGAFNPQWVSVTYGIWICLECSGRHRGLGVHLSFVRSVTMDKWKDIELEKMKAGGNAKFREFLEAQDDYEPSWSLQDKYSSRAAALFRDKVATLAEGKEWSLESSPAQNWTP
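Assay system: Rat Arfgap1 GAP domain (His6, aa 1-136), purified enzyme | Buffer or medium: HEPES 25 mM pH 7.5, NaCl 150 mM, MgCl2, DTT | Schedule: GTP hydrolysis reaction 2 h at 25 °C | Signal: FP of antibody-bound GDP Alexa 633 tracer, ex 620/em 688 nm | Measure: Percent inhibition of Arfgap1-stimulated GTP hydrolysis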
sPLA2-III inh: Blocks human group III sPLA2 activity. Q9NZ20. QFRET BODIPY PC-A2 liposome hydrolysis, fluorescence. inhibition, % at 12.2 µM. 370,000 compounds, 0.56% hits. AID 743126;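 active means inhibition above mean plus 3 SD of compounds lying within the high and low control bounds, cut at about 19% in these data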;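 further: 0% = median of test compound wells and 100% = no enzyme DMSO wells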
Target sequence (Q9NZ20 whole entry, looked up): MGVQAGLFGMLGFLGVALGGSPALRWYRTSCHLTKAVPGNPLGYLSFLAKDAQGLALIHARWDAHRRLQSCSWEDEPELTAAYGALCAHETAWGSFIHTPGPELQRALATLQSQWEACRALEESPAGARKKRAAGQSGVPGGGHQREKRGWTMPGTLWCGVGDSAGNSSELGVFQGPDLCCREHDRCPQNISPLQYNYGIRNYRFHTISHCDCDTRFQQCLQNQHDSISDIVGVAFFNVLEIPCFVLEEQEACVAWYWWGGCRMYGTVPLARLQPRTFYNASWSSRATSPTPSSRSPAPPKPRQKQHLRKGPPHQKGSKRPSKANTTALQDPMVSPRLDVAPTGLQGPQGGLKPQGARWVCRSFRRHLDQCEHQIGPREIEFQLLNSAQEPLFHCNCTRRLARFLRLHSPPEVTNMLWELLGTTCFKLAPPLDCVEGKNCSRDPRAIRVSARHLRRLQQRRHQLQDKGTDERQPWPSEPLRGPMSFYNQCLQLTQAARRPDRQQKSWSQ
Calb FLC: C. albicans growth modulation with fluconazole; AID 1979; 300,000 compounds, 0.57% hits; growth inhibition, % (test concentration not listed); C. albicans CaCi-2 + fluconazole, Alamar Blue growth, 48 h;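 active means growth inhibition above about 58% in most replicates, limit read from the data, passing the limit was not always enough; inconclusive means exactly half the replicates above a set limit; inactive means most replicates below a set limit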;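 further: all wells also contain fluconazole at 8 µg/ml as a sub-toxic cotreatment; 0% = median of DMSO wells and 100% = median of geldanamycin control wells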
SKKanGAS inh: inhibitors of SKKanGAS S. pyogenes growth in kanamycin (SK-promoter or general growth effect). BacTiter-Glo, 6 h. inhibition, % at 7.5 µM. 300,000 compounds, 1.3% hits. AID 1662;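 active means mean replicate score, as percent of positive control median, at least 50; inconclusive means mean below 50 but one replicate at or above 50; inactive means mean and every replicate below 50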;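 further: strain carries kanamycin resistance gene driven by streptokinase promoter and grows in 40 µg/ml kanamycin; loss of luminescence reflects streptokinase promoter inhibition or plain growth inhibition; 0% = median of DMSO wells and 100% = positive control at its reference dose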
Starred values were filed as active, the others as inactive; ? = inconclusive; . = no result given.

SMILES	ASAP1 inh	ARFGAP1 inhibitor	sPLA2-III inh	Calb FLC	SKKanGAS inh
COc1ccc(-c2nnc(NC(=O)c3ccc4c(c3)OCCO4)o2)cc1	-9	-5	0	-1	-2
CC(c1ccc(Cl)cc1)n1c(-c2ccc3ccccc3n2)n[nH]c1=S (centres undefined)	5	1	-2	79*	-6
Cc1csc(NC(=O)CSc2nnc(-c3ccncc3)o2)n1	1	-6	0	10	2
C=C(C)COc1ccc(-c2nc(N)ncc2Oc2ccc(OC)cc2)c(O)c1	6	19	-3	2	58*
CCN(CC)S(=O)(=O)c1cccc(C(=O)Nc2ccc3c(c2)OCO3)c1	16	5	-6	-12	-1
CC(C)(C)NC(=S)NNC(=O)[C@H]1C[C@@H]1c1ccccc1	3	4	11	-27	0
O=C(NC1CCCCC1)C(c1ccc2ncccc2c1)N(Cc1ccc(F)cc1)C(=O)c1ccc2c(c1)OCCO2 (centres undefined)	8	-6	1	87*	17
CC(C)CNC(=O)OCc1cn(Cc2cccc(C(F)(F)F)c2)nn1	.	.	2	.	.
Cc1ccc(-n2c(SCC(=O)Nc3ccc(Cl)cc3)nc(O)cc2=O)cc1	12	2	7	-8	41
C/C(=N\NC(=O)CSCc1ccccc1Cl)c1cc(O)ccc1O	3	14	14	95*	2
O=C(Nc1ccc(Cl)cc1Cl)c1cccc(N2C(=O)C=CC2=O)c1	-7	-7	23*	-2	5
CC(C)c1ccc(NCCC(=O)c2cccs2)cc1	-1	-3	27*	-3	4
C=CCC1S/C(=N/N=C/c2cccs2)NC1=O (centres undefined)	-12	1	-6	1	-3
Cc1ccc(C)c(SCC(=O)Nc2nnc(-c3ccccc3)o2)c1	0	9	-1	81*	82*
O=C(O)c1ccccc1NC(=S)NC(=O)c1sc2ccccc2c1Cl	13	12	6	15	.
Nc1nc(-c2ccccc2)c(-c2ccccc2)s1	16	-6	-4	9	8
CCOC(=O)c1sc(NC(=O)CNCc2ccccn2)c(C(=O)OCC)c1C	-10	2	6	-2	88*
CC1=C(C(N)=O)C(c2ccc(C)o2)C(C(N)=O)=C(C)N1	7	-4	0	71*	-4
O=C(Nc1cccc(F)c1)c1ccc2c(c1)OCO2	5	2	7	-6	2
COC(=O)C1=C(C)N(Cc2ccc(C(F)(F)F)cc2)C(=NCc2ccccc2)NC1c1ccc(Cl)cc1 (centres undefined)	-2	11	2	.	.
O=[N+]([O-])c1ccc(N/N=C/c2ccc(O)c(O)c2O)c(S(=O)(=O)N2CCOCC2)c1	4	-6	3	100*	-22
CCOC(=O)N1C(=O)C2(CCCCC2)N(c2ccccc2Cl)C1=S	4	-5	9	100*	2
c1ccc(CCn2nnc(-c3ccc(N4CCOCC4)cc3)n2)cc1	.	.	8	.	.
COC(=O)[C@]12C[C@H](CC(=O)N3CCC(c4ccccc4)CC3)C(=O)N(Cc3ccc(Cl)cc3Cl)C1=C[C@H](C1CCCC1)O[C@@H]2C	.	.	3	.	.
CCOC(=O)c1ccc(-n2c(O)c(/C=N/NC(=O)C3COc4ccccc4O3)c3ccccc3c2=O)cc1 (centres undefined)	-2	5	15	-3	103*
SMILES	ASAP1 inh	ARFGAP1 inhibitor	sPLA2-III inh	Calb FLC	SKKanGAS inh
O=C(NC1CCCC1)[C@@H]1CCCN1C(=O)[C@H](Cc1cccnc1)NC(=O)N1CCOCC1	-6	10	1	.	.
COc1ccc(-c2cc(C(=O)N=Nc3c(O)[nH]c4ccccc34)[nH]n2)cc1	.	.	1	.	.
Cc1ccc(NS(=O)(=O)c2ccc(C3CCCCC3)cc2)cc1	2	7	-25	-1	76*
Cc1n[nH]c(C)c1S(=O)(=O)NC(C)Cc1ccccn1 (centres undefined)	.	.	10	.	.
S=c1[nH]nc(-c2ccc(Cl)cc2Cl)n1-c1ccccc1	11	-5	16	-7	1
O=C(NC(=S)NCCN1CCOCC1)c1ccccc1Cl	-8	7	5	-4	5
CC(C)NC(=O)NC(=O)CSc1nnc(COc2ccccc2F)n1C(C)C1CC2CCC1C2 (centres undefined)	.	.	.	17	51*
Cc1noc(/C=C/N(C)C)c1S(=O)(=O)N1CCN(c2ccc(F)cc2)CC1	10	-14	12	10	24
CCn1c(=O)c(C(=O)NNC(=O)c2ccc(Cl)cc2Cl)c(O)c2ccccc21	-5	2	1	5	75*
Nc1ccc(C(=O)O)cc1[N+](=O)[O-]	-7	1	5	0	-5
Cc1ccc(-c2nc3c(Cl)cc(Cl)cc3c(=O)n2O)cc1	-17	0	-13	96*	90*
CC(NC(=O)c1c(O)c2ccccc2n(C)c1=O)c1ccccc1 (centres undefined)	-2	1	5	3	-1
O=C(Nc1nc2ccccc2n1Cc1ccccc1)c1ccco1	0	-6	-3	.	55*
Cc1ccc2nc(-c3ccc(F)cc3)c(Cc3ccsc3)n2c1	-2	-5	-6	.	.
COc1cccc(-c2nnc(SCC(=O)Nc3ccc(Oc4ccccc4)cc3)n2Cc2ccco2)c1	.	.	-13	.	.
COc1cc(OC)c(OC)cc1/C=C1\CC(C)C/C(=C\c2cc(OC)c(OC)cc2OC)C1=O (centres undefined)	3	-3	-5	2	56*
O=C(N/N=C/c1c[nH]c2ccccc12)c1cc(-c2ccc(-c3ccccc3)cc2)n[nH]1	15	3	-6	3	92*
CCCCn1c(=O)[nH]c(=O)c2c1nc(-c1ccc3ccccc3c1)n2CC	-3	18	4	0	26
COc1ccc2nc(NNC(=O)c3cc(=O)c4ccccc4o3)sc2c1	5	-3	16	2	50*
O=C(CCSc1ccc(Cl)c(Cl)c1)NC12CC3CC(CC(C3)C1)C2	7	-9	-1	-23	65*
Cc1ccc(C(=O)Oc2ccccc2N2CCOCC2)cc1	10	0	-4	-25	8
CCCN1CCCCC(NC(=O)c2cccs2)C1=O (centres undefined)	-1	-2	5	.	.
CC(=O)NC(c1ccc(Cl)cc1)c1ccc2cccnc2c1O (centres undefined)	-13	2	8	.	.
Oc1ccc(-c2cc(-c3ccc(O)cc3)nc(-c3ccccc3)n2)cc1	11	13	-90	-1	103*

Screens as filed in PubChem.
